# The list is not random: actives were taken first. Their share in the collection is about 2.3%.
# UBC13 polyUb: human UBC13 polyubiquitination inhibition; P61088; UBC13 polyubiquitin chain formation, TR-FRET; inhibition, % at 20 µM; 0.47% of 330,000 active; in the data active means inhibition above about 45%, passing the limit was not always enough; inconclusive means no clear call, values can overlap the other calls
# Fh CTSL1 inh: counter-screen for PFM18AAP inhibitors: inhibitors of F. hepatica cathepsin L1; recombinant F. hepatica cathepsin L1, Z-Leu-Arg-MCA fluorescence; inhibition, % at 5.96 µM; 0.49% of 300,000 active; AID 1906;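 active means inhibition above the mean of all tested compounds plus 3 SD, set per screening campaign, cut at about 17% in these data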
# PP5 inh: inhibitors of human protein phosphatase 5 (PP5); P53041; purified PP5c, OMFP substrate fluorescence; inhibition, % at 6.7 µM; 0.18% of 320,000 active; AID 1987;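 active means inhibition above the campaign's mean inhibition across all tested compounds plus 3 SD, cut at about 9.5% in these data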
# Target sequence (P53041 whole entry, looked up): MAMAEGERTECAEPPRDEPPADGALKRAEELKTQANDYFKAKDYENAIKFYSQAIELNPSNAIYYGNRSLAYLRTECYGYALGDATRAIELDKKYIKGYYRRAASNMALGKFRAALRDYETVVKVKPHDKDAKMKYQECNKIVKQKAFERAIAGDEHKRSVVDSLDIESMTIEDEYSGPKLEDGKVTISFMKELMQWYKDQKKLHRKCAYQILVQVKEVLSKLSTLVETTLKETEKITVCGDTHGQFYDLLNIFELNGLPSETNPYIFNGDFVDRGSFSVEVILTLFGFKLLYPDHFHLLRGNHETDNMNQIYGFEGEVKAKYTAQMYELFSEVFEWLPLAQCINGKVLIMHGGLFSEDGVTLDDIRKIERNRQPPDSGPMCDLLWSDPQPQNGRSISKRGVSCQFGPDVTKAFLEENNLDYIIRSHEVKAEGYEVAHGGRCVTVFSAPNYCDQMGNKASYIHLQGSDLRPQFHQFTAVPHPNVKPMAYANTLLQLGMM
# PREPL inh: human PREPL enzyme inhibition | recombinant PREPL, fluorescence polarization activity-based probe | inhibition, % at 5.96 µM | 0.68% of 320,000 active | AID 2751; in the data active means inhibition above about 43%
# UCH37 DUB inh: human UCH37 deubiquitinating enzyme inhibition | purified proteasome/UCH37, Ub-AMC cleavage fluorescence | inhibition, % (no concentration beside the values) | 0.33% of 330,000 active;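 active means mean inhibition over replicate wells above about 20%, limit read from the data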
#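 System: Proteasome-associated human UCH37 deubiquitinase; Input: 0.15 nM proteasome in added enzyme buffer; Also added: Ub-AMC substrate from 1 µM stock; Incubation: 30 min compound-proteasome preincubation then 25 min substrate reaction, room temperature; Detection: fluorescence, ex 355 nm, em 460 nm; Read-out: % inhibition of Ub-AMC cleavage fluorescence; Benchmarks: no-proteasome and no-compound wells.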
# PP1 counter: PP1-alpha (human) inhibition in PP5 counter-screen. purified PP1alpha, OMFP fluorescence. 0.9% of 320,000 active. AID 2235. P62136. inhibition, % at 6.7 µM;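 active means inhibition above the mean inhibition of all tested compounds plus 3 SD, computed separately for each screening campaign, cut at about 15% in these data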
# Numbers stand for hits; . = inactive; ? = inconclusive; / = no result given.
SMILES,UBC13 polyUb,Fh CTSL1 inh,PP5 inh,PREPL inh,UCH37 DUB inh,PP1 counter
O=C(NN=Cc1ccc(OC(=O)c2ccccc2)cc1)c1cccc(O)c1,/,/,/,/,.,/
O=C(CNC(=O)c1ccccc1F)OC(C(=O)Nc1cc(C(F)(F)F)ccc1Cl)c1ccccc1 (stereo not given),.,25,.,.,.,.
COc1ccc2ccccc2c1C(=O)/C=C\c1ccoc1,.,23,.,.,.,.
CCCCN(c1ccccc1)S(=O)(=O)c1ccc2c(c1)CCN2C(=O)CCC(=O)O,.,.,.,.,.,.
CC(=NNC(N)=S)c1ccc2c(c1)OCCO2,/,/,/,/,.,/
C=CCC[C@H](Cc1ccc(F)cc1)C(=O)OC[C@H](Cc1c[nH]c2ccccc12)NC(=O)[C@@H](CC=C)CC(=O)NCCO,.,/,/,.,25.2,/
COc1ccc(C=NNC(=O)CCCOc2ccc(Cl)cc2Cl)cc1,/,/,/,/,.,/
Cc1c(C#N)c(NC(=O)CCl)n(Cc2cccs2)c1C,.,51,.,.,.,.
COc1ccc(-c2nn(-c3ccccc3)cc2C=NNC(=O)c2cccc(S(=O)(=O)Nc3ccccc3Cl)c2)cc1,/,/,/,/,.,/
C#CNC(=O)C1(CC=C)CCNCC1,.,.,.,.,32,.
CC(C)c1ccc(S(=O)(=O)c2cn(Cc3ccc(F)cc3)c3cc4c(cc3c2=O)OCO4)cc1,.,.,.,.,.,.
CCc1ccccc1NC(=O)CSc1nnc([C@H](CCSC)NC(=O)OC(C)(C)C)o1,.,54.4,.,.,.,.
Clc1ccc(Oc2nc3ccccc3n3cccc23)cc1,.,26.4,.,.,.,.
CC(C)S(=O)(=O)C1=NSC2=NC(=O)/C(=C\c3ccc(-c4cccc(C(=O)O)c4)o3)C(=N)N21,/,/,/,/,22,/
Cc1ccc(/C=C2\SC(=S)N(CCC(=O)NCCCN3CCOCC3)C2=O)cc1,.,.,.,.,.,.
Cn1c(N)c(C(=O)COC(=O)c2cc(-c3ccco3)nc3ccccc23)c(=O)n(Cc2ccccc2)c1=O,.,.,.,.,/,30
Cc1ccc(NC2=C(Cl)C(=O)OC2OC(=O)c2ccco2)cc1 (stereo not given),.,81.0,.,.,.,.
COc1ccc(OCC(=O)N/N=C/C(C)=C/c2ccco2)c(Br)c1,.,.,.,.,/,17
COc1ccccc1C(=O)N/C(=C\c1ccccc1)C(=O)NCc1ccco1,.,17,.,.,.,.
Cc1ccc(C(=O)Nc2ccccc2C(=O)O)cc1S(=O)(=O)NCc1ccccc1,.,.,.,.,.,.
CCc1cc(Cn2nc(C(=O)O)cc2-c2ccccc2)on1,.,.,.,.,22.1,.
COc1ccc(N(CC(=O)NN=Cc2ccc(N(C)C)cc2)S(=O)(=O)c2ccccc2)cc1,/,/,/,/,.,/
Cn1c(=O)c2cc(NC(=O)c3ccccc3Cl)c(=O)oc2n(C)c1=O,.,27,.,.,.,.
O=c1cc(O)c2c(=O)n(-c3ccccc3)c3c(c2o1)CCCCCC3,.,.,.,.,.,16.8
O=C1C(=O)N(c2ccccc2)C(c2ccccc2[N+](=O)[O-])/C1=C(\O)c1ccccc1 (stereo not given),.,.,.,.,.,.
SMILES,UBC13 polyUb,Fh CTSL1 inh,PP5 inh,PREPL inh,UCH37 DUB inh,PP1 counter
O=C(O)CN1C(=O)/C(=C\c2cn(CC(=O)N3CCOCC3)c3ccccc23)SC1=S,.,.,.,.,24.4,.
Cc1ccc(S(=O)(=O)N2CCC(C(=O)NN=Cc3ccccc3[N+](=O)[O-])CC2)cc1,/,/,/,/,.,/
O=C(O)c1ccc(S(=O)(=O)N(Cc2ccccc2)Cc2ccccc2)cc1,.,.,.,.,.,.
CN(C)C(=NS(=O)(=O)c1ccc(Cl)cc1)c1ccc(F)cc1,/,/,/,/,.,/
O=c1cc(O)c2c(=O)n(Cc3ccccc3)c3ccccc3c2o1,.,.,.,.,.,29
C=CCOC(=O)C1=C[C@@H](c2ccc(C(F)(F)F)cc2)C[C@@H](OCCCCO)O1,.,.,.,.,21,.
COc1ccc(NC(=O)c2cccnc2NCCc2ccccc2)cc1,.,44,.,.,.,.
CN(C)C(CNC(=O)c1ccc([N+](=O)[O-])cc1Cl)c1ccco1 (stereo not given),.,19,.,.,.,.
CCCc1c(C(=O)N/N=C/c2ccc(OCc3ccccc3)c(OC)c2)nnn1-c1nonc1N,.,16.9,.,.,/,.
O=C(O)COc1ccccc1C=NNc1ccc(S(=O)(=O)N2CCOCC2)cc1[N+](=O)[O-],/,/,/,/,23,/
Cc1cccc(/C=N/NC(=O)c2ccc(NC(=O)c3ccc(Cl)cc3)cc2)n1,.,.,.,.,/,15
CC(=O)C1=C(O)C(=O)N(c2ccc(Br)cc2)C1c1cccc([N+](=O)[O-])c1 (stereo not given),.,.,.,.,.,.
CCOC(=O)C1=C(C)N=c2sc(=Cc3ccccc3)c(=O)n2C1c1ccc(OC)c(OC)c1 (stereo not given),/,/,/,/,.,/
COc1cc(C=NN=C(N)c2nonc2N)cc(Br)c1OCc1cccc(C)c1,/,/,/,/,.,/
CCCCN1C(=O)C(O)=C(C(C)=O)C1c1ccccc1 (stereo not given),.,.,.,.,.,.
COC(=O)C1=C(CN2CCc3ccccc32)NC(=O)NC1c1cc(C)ccc1C (stereo not given),.,.,.,.,.,15
Cc1cccc(NS(=O)(=O)c2cc(C(=O)NCCC3=CCCCC3)ccc2Cl)c1,.,.,.,.,21,.
Clc1ccc(CONc2ncnc3nonc23)c(Cl)c1,.,18,.,.,.,.
Cc1ccc(-c2nn(-c3ccccc3)cc2/C=C2\SC(=S)N(CC(=O)O)C2=O)cc1,.,.,.,.,21.4,.
O=C(CSc1cn(Cc2ccccc2)c2ccccc12)Nc1nccs1,.,.,.,.,.,16
COC/C=C/C1=CC2=CC(=O)C(C)(OC(=O)c3cnc4ccccc4n3)C(=O)C2=CN1CC1CC1 (stereo not given),.,.,.,.,41,.
CCn1c(C=NNC(=O)c2ccc(OC)cc2)nc2ccccc21,/,/,/,/,.,/
O=C(NN=Cc1cccnc1)c1ccc(Cl)s1,/,/,/,/,.,/
O=c1c(=Cc2ccc(O)cc2)sc2n1CCCN=2,/,/,/,/,.,/
O=C1C2C3C=CC(C3)C2C(=O)N1CNc1ccc(O)cc1 (stereo not given),.,70.6,.,.,/,.

# High-throughput results: PubChem, several laboratories
